High-throughput results (PubChem BioAssay)
Shown are actives, neighbours in structure and some others; about 1.4% of the full set was active somewhere.
EBNA-1 inh: blocks EBNA-1 binding to DNA | EBNA-1 DNA binding, fluorescence polarization | inhibition, % at 14.8 µM | actives 0.34% (n = 300,000); in the data active = inhibition above about 28%
HCV NS3 hel inh: inhibitors of Hepatitis C virus NS3 helicase; NS3 helicase DNA unwinding, Cy5 molecular beacon fluorescence; inhibition, % at 10.9 µM; actives 0.56% (n = 290,000); AID 1800;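 active = inhibition above the mean of all tested compounds plus 3 SD, set per campaign, cut at about 35% in these data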
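Measured by: Cy5 fluorescence, 0 and 60 min reads / Assay system: NS3 helicase fragment of HCV / Control set: low DMSO, high thioflavine S at 110 µM / Times: 1 h reaction at 25 °C, ATP-initiated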
HCV core dimer: blocks dimerization of HCV core protein | actives 0.33% (n = 300,000) | inhibition, % at 5 µM | TR-FRET GST/Flag-core106 dimerization, 1536-well;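 active = inhibition above the mean of all tested compounds plus 3 SD, set per screening campaign, cut at about 45% in these data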
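Material: Tagged HCV core106 pair (GST and Flag) | Amount: GST-core106 13.5 nM, Flag-core106 17 nM | Medium: KF-containing HEPES buffer, pH 7.45, DTT, CHAPS, BSA | Reagent: Eu donor and XL665 acceptor anti-tag antibodies | Schedule: 4 h at 22.5 °C | Technique: Time-resolved FRET, ex 340 nm, em 617 and 671 nm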
ZTA DNA inh: counter-screen for EBNA-1 inhibitors: inhibitors of Epstein-Barr virus ZTA; ZTA-DNA binding, fluorescence polarization; inhibition, % at 11 µM; AID 2234; P03206; actives 0.15% (n = 320,000); in the data active = inhibition above about 33%
Target sequence (P03206 whole entry, looked up): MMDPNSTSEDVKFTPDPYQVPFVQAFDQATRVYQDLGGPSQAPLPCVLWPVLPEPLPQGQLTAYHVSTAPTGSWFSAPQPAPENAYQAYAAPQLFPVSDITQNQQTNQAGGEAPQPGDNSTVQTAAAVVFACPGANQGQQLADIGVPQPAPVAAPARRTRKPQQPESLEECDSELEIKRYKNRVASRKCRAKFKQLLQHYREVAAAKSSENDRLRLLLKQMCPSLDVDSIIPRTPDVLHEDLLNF
UBC9 SUMO inh: blocks human SUMOylation mediated by UBC9. actives 0.36% (n = 290,000). P63279. inhibition, % at 35 µM. HTRF SUMOylation assay, SAE1/SAE2 + UBC9, in vitro. AID 2006; in the data active = inhibition above about 50%, passing the limit was not always enough
Target sequence (P63279 whole entry, looked up): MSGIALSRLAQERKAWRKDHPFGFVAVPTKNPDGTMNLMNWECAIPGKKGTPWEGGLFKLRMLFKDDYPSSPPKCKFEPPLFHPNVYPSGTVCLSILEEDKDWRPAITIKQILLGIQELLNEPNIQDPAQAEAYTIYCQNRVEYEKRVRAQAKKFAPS
NS3 helicase cf: confirmation of Hepatitis C virus NS3 helicase inhibitors; shares compounds with HCV NS3 hel inh; NS3 helicase DNA unwinding, Cy5 molecular beacon fluorescence; inhibition, % at 10.9 µM; actives 31% (n = 1,600); AID 1943;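 active = inhibition above the mean of all tested compounds plus 3 SD, cutoff set per campaign, cut at about 36% in these data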
DNA FID counter: intercalator displacement, NS3 helicase counter-screen; shares compounds with HCV NS3 hel inh; DNA fluorescent intercalator displacement, fluorescence; inhibition, % at 7.9 µM; actives 4% (n = 1,600); AID 1945; in the data active = inhibition above about 37%;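 also: higher means more displacement of ethidium bromide from the DNA hairpin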
DNA FID DR: DNA intercalator displacement in dose response | shares compounds with HCV NS3 hel inh | fluorescent intercalator displacement from DNA, fluorescence | IC50, µM | 120 tested, under 10 active | AID 2172
EBNA-1 inh conf: EBNA-1 (EBV) inhibition, confirmation; Recombinant EBNA-1 DBD, Cy5-DNA fluorescence polarization; AID 2292; shares compounds with EBNA-1 inh; inhibition, % at 14.8 µM; actives 35% (n = 830);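 active = mean inhibition across replicates above a set limit taken from the earlier primary screen, cut at about 28% in these data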
ZTA DNA inh trip: counter-screen for EBNA-1 inhibitors: Epstein-Barr virus ZTA inhibitors, triplicate | 830 tested, under 10 active | inhibition, % at 11.1 µM | Zta-ZRE DNA binding, Cy5 fluorescence polarization | shares compounds with EBNA-1 inh;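 active = mean inhibition over triplicates above a set limit taken from the primary EBNA-1 screen, cut at about 37% in these data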;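 also: purified full length Zta protein with Cy5 labeled ZRE DNA probe; inhibitors lower polarization by freeing the labeled DNA probe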
Zta DNA confirm: confirmation of Epstein-Barr virus ZTA DNA binding inhibitors | shares compounds with ZTA DNA inh | Zta-ZRE DNA binding, fluorescence polarization | inhibition, % at 11.1 µM | actives 30% (n = 320) | AID 2361;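 active = mean inhibition across triplicate runs above the hit threshold derived for the original primary screen, cut at about 33% in these data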
EBNA1 counter: EBNA-1 DNA binding inhibition, counter-screen for ZTA; shares compounds with ZTA DNA inh; fluorescence polarization; inhibition, % at 14.8 µM; 320 tested, under 10 active; AID 2362
Numbers stand for hits; - = inactive; . = not tested or not shown. Unless noted, no rule for the calls is given here.

SMILES	EBNA-1 inh	HCV NS3 hel inh	HCV core dimer	ZTA DNA inh	UBC9 SUMO inh	Zta DNA confirm	EBNA1 counter	others
CCOC(=O)C1CCN(C=C2C(=O)N(C)C(=S)N(C)C2=O)CC1	-	-	-	-	-	.	.
Cn1ncnc2c(=O)n(C)c(=O)nc1-2	-	.	-	59	102	72	-
CCN(CC)C(=O)c1ccc2c(c1)C1C(Cl)C(Sc3ccccc3[N+](=O)[O-])CC1C(C(=O)O)N2 (configuration not stated)	-	-	-	54	-	39	-
O=c1[nH]c(=S)n(CCC2=CCCCC2)c(O)c1/C=N/N1CCOCC1	-	41	-	-	-	.	.	NS3 helicase cf=-;DNA FID counter=-
Cc1cc(/C=C2\C(=O)NC(=O)N(c3ccccc3F)C2=O)c(C)n1-c1cc(C(=O)O)cc(C(=O)O)c1	-	-	-	33	-	60	-
CNC(=O)O/N=C(\C)Cc1nnn(-c2cc(C)on2)n1	-	-	-	-	-	.	.
O=C1NC(=S)NC(=O)C1=Cc1ccc(Br)s1	-	45	-	-	-	.	.	NS3 helicase cf=56;DNA FID counter=-
Cc1nn(Cc2ccccc2)c(Cl)c1C(=O)OC(C)C(=O)Nc1ccc(F)cc1Cl (configuration not stated)	122	-	-	-	-	.	.	EBNA-1 inh conf=129;ZTA DNA inh trip=-
CN1CCc2c(C#N)c(Cl)nc(Cl)c2C1	-	-	-	-	-	.	.
Cc1nn(Cc2ccccc2)c(Cl)c1C(=O)OCC(=O)Nc1cccc2ccccc12	61	-	-	-	-	.	.	EBNA-1 inh conf=-;ZTA DNA inh trip=-
COc1ccc(CCn2c(O)c(C=Nc3ccc(NC(C)=O)cc3)c(=O)[nH]c2=O)cc1OC	-	-	-	60	-	47	38
Cc1ccc(N=Cc2c(O)n(-c3ccc(C)cc3)c(=O)[nH]c2=O)cc1	-	.	-	-	.	.	.
CCc1n[nH]c(CCN)n1	-	-	-	-	-	.	.
Cc1cc(/C=C2\C(=O)NC(=O)N(c3ccc(F)cc3)C2=O)c(C)n1-c1cccc(C(=O)O)c1	-	-	-	-	-	.	.
CN(C)c1ccc(N=Cc2c(O)n(CCC3=CCCCC3)c(=O)[nH]c2=O)cc1	-	40	-	-	-	.	.	NS3 helicase cf=-;DNA FID counter=-
CCc1ccc(NC(=O)C(C)OC(=O)c2c(C)nn(Cc3ccccc3)c2Cl)cc1 (configuration not stated)	-	-	-	-	-	.	.
CN1C(=O)/C(=C\c2ccc(Br)s2)C(=O)NC1=S	-	-	-	-	-	.	.
Cc1cccc(-n2c(/C=C/c3ccc([N+](=O)[O-])o3)nc3ccccc3c2=O)c1	-	61	-	-	-	.	.	NS3 helicase cf=-;DNA FID counter=-
O=C(O)c1ccc2c(c1)C1C(Cl)C(Sc3ccccc3[N+](=O)[O-])CC1C(c1cccc([N+](=O)[O-])c1)N2 (configuration not stated)	.	-	.	.	.	.	.
O=C1NC(=O)N(c2ccccc2)C(=O)/C1=C\c1ccc([N+](=O)[O-])s1	-	41	-	-	55	.	.	NS3 helicase cf=50;DNA FID counter=-;DNA FID DR=-
CCN(CC)c1ccc(N=Cc2c(O)n(-c3ccc(OC)cc3)c(=O)[nH]c2=O)cc1	-	-	-	36	-	-	-
CC(C)N1C(=O)NC(=O)C2(Cc3cc([N+](=O)[O-])ccc3N(C)C2c2ccccc2)C1=O (configuration not stated)	-	-	-	-	-	.	.
CCCCOCCCN1C(C)=CC(=C2C(=O)NC(=S)NC2=O)C=C1C	-	-	-	-	-	.	.
C=CCn1c(O)c(C=Nc2ccc(N(CC)CC)cc2)c(=O)[nH]c1=O	-	-	-	45	-	-	-
